From publication PMC6886526 (Journal of structural biology, 2016)
Where “and” joins values, the source holds several entries; their conditions need not be identical. Equal values may be shown once.

How the values were obtained:
Human enolase 1 (ENO1) = Human enolase 1 (ENO1) (Homo sapiens, UniProt P06733); assay: FTS assay with negative control protein; format: binding; conditions: 10, 25, 50 and 100 μM ligand
How it was run: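 Human enolase 1 was mixed with SYPRO Orange dye in 100 mM HEPES pH 7.5 with 150 mM NaCl. Ligands were dispensed acoustically from a DMSO stock. Plates were scanned from 10 to 80 °C at 1.5 °C min-1 on a real-time PCR instrument, reading fluorescence every 10 s. Stabilisation was judged from the melting temperature shift (ΔTm), background reduction and melting-curve shape.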

StAcrR [1] = target: T1, StAcrR (Salmonella enterica subsp. enterica serovar Typhimurium, UniProt Q7CR15); assay: Fluorescence-based thermal shift; format: binding; conditions: for FTS rank (Table S1): rank among hits of the SPC2-ECH008 library screen; for dose-dependent effect on StAcrR thermal stability: 2.5-100 μM ligand
StAcrR [2] = target: T1, StAcrR; assay: Competition FP assay in the presence of Pf; format: binding; conditions: for IC50: IC50, competition FP, 10 μM StAcrR and 100 nM Pf
EcAcrR-Glu67Ala mutant = conditions: ref Li et al., 2007, Su et al.; cited from earlier work
StAcrR [3] = target: T1, StAcrR; assay: Fluorescence polarization; format: binding
human ENO1 = human ENO1 (Homo sapiens, UniProt P06733); assay: FP binding assay with negative control protein; conditions: ENO1 up to 100 μM
Sequence of human ENO1 (P06733 whole entry): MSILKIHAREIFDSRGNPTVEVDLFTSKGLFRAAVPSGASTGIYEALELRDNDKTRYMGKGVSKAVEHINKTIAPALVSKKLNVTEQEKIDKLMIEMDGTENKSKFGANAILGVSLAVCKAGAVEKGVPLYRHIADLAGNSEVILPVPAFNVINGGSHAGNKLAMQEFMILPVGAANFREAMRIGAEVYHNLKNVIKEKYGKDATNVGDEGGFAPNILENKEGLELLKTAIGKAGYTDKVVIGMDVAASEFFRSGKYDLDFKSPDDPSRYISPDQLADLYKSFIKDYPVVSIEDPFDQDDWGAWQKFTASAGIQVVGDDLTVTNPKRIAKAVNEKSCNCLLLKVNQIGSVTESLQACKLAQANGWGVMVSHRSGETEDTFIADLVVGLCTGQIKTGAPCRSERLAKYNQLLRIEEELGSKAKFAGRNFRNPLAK

Sequence of Human enolase 1 (ENO1) (P06733 whole entry): as above

SMILES	FTS rank (Table S1) (StAcrR [1])	IC50 (StAcrR [2])	dose-dependent effect on StAcrR thermal stability (StAcrR [1])	other results
Cc1cc(N)c2ccccc2[n+]1CCCCCCCCCC[n+]1c(C)cc(N)c2ccccc21 [Dequalinium chloride, dequalinium]	14	22.5 µM	–	effect on thermal stability of human enolase 1 (Human enolase 1 (ENO1)): no effect; change of Tm of StAcrR (StAcrR [1]; below 10 μM ligand): did not notably change
O=C(NC(=O)c1c(F)cccc1F)Nc1ccc(Cl)cc1 [Diflubenzuron, diflubenzuron]	–	–	–	competition with Pf for binding (StAcrR [2]; negative control ligand): did not compete
C[C@]12CC[C@@H]3c4ccc(OC(=O)N(CCCl)CCCl)cc4CC[C@H]3[C@@H]1CC[C@@H]2O [Estramustine, estramustine]	5	~18 µM and 18 µM	Apparent increase in the StAcrR thermal stability at very low concentrations	–
CC[n+]1c(-c2ccccc2)c2cc(N)ccc2c2ccc(N)cc21 [Et, ethidium]	–	–	–	binding by the Glu67Ala mutant of EcAcrR (EcAcrR-Glu67Ala mutant): abolishment of the binding; Kd (StAcrR [3]): 67.3 ± 4.6 µM
C[C@]12CC[C@@H]3c4ccc(O)cc4C[C@@H](CCCCCCCCC[S+]([O-])CCCC(F)(F)C(F)(F)F)[C@H]3[C@@H]1CC[C@@H]2O (stereo partly shown) [Fulvestrant, fulvestrant]	1	40.1 µM	Apparent increase in the StAcrR thermal stability at very low concentrations	–
COC1=C(OC)C(=O)C(CCCCCCCCCCO)=C(C)C1=O [Idebenone, idebenone]	2	2.8 µM	required higher concentrations	–
Nc1ccc2cc3ccc(N)cc3nc2c1 [Pf, proflavine]	–	–	–	FP increase with human ENO1 (human ENO1): No FP increase; binding by the Glu67Ala mutant of EcAcrR (EcAcrR-Glu67Ala mutant): abolishment of the binding; Kd (StAcrR [3]): 3.9 ± 0.1 µM; affinity to StAcrR relative to Et and R6G (StAcrR [3]; ratio of FP Kd values): over 10 fold
C[C@]12CC[C@H](O)CC1=CC[C@@H]1[C@@H]2CC[C@]2(C)C(=O)CC[C@@H]12 [Prasterone, prasterone]	6	5.4 µM	required higher concentrations	FTS rank (Table S1) (StAcrR [1]; listed as prasterone): 9
CC/N=c1\cc2oc3cc(NCC)c(C)cc3c(-c3ccccc3C(=O)OCC)c-2cc1C [R6G, rhodamine 6G]	–	–	–	binding by the Glu67Ala mutant of EcAcrR (EcAcrR-Glu67Ala mutant): abolishment of the binding; Kd (StAcrR [3]): 43.7 ± 1.3 µM
CC(C)c1nc(CN(C)C(=O)N[C@H](C(=O)N[C@@H](Cc2ccccc2)C[C@H](O)[C@H](Cc2ccccc2)NC(=O)OCc2cncs2)C(C)C)cs1 [Ritonavir, ritonavir]	4	–	Apparent increase in the StAcrR thermal stability at very low concentrations	–
CSc1nc2cc(Cl)c(Oc3cccc(Cl)c3Cl)cc2[nH]1 [Triclabendazole, triclabendazole]	3	25.7 µM	required higher concentrations	–
